What was measured:
[1] = AUC (0 to infinity) in CD-1 mouse at 2 mg/kg, iv administered as single bolus dose by LC-MS/MS analysis; format: ADME, organism-based; set-up: time infinity, dose 2 mg/kg, route intravenous; settings: plasma
Outline: (§1)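 Single 2 mg/kg IV bolus via lateral tail vein to male CD-1 mice. Mice euthanized at 0.083–24 h, 3 per time point (27 animals); cardiac-puncture blood into heparin on ice, plasma spun at 4 °C and immediately extracted with acetonitrile/0.1% formic acid plus IS, LC-MS/MS. Noncompartmental CL = Dose/AUC0–inf, t1/2 = 0.693/k, Vss from AUMC/AUC, MRT = Vss/CL.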

[2] = Fraction unbound in CD-1 mouse liver microsomes after 7 hrs by equilibrium dialysis method; format: ADME
Outline: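 Equilibrium dialysis of 0.25 mg/mL mouse liver microsomes in phosphate buffer against PBS, 7 h at 37 °C, 5% CO2, test compound 0.1, 0.5 or 2 µM, triplicate; LC-MS/MS; fraction unbound = buffer/microsome concentration.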

[3] = Mean residence time in CD-1 mouse at 2 mg/kg, iv administered as single bolus dose by LC-MS/MS analysis; format: ADME, organism-based; set-up: dose 2 mg/kg, route intravenous; settings: in vivo; outline: as §1
[4] = Volume of distribution at steady state in CD-1 mouse at 2 mg/kg, iv administered as single bolus dose by LC-MS/MS analysis; format: ADME, organism-based; set-up: dose 2 mg/kg, route intravenous; settings: in vivo, read-out: Vdss; outline: as §1
[5] = system: Plasma; assay: Drug metabolism in CD-1 mouse plasma assessed as maximum intrinsic clearance for hydrolysis metabolite formation by LC-MS/MS analysis; format: ADME, cell-free
Outline: (§2)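 Mouse plasma depletion kinetics at 37 °C, substrate range 0.0023–5 µM, up to 3 h; samples quenched into acetonitrile/tolbutamide, LC-MS/MS. CLint per concentration from t1/2; apparent Vmax and Km fitted by nonlinear regression to Michaelis-Menten, formation rate simulated from fit; mean of two replicates.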

[6] = In vitro half life in CD-1 mouse plasma at 0.83 uM by LC-MS/MS analysis; format: ADME, cell-free
Outline: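 Screening stability: compound at 0.83 µM in mouse plasma at 37 °C, up to 3 h; timed aliquots quenched into acetonitrile with tolbutamide IS, centrifuged, LC-MS/MS; half-life from depletion, CLint = (0.693/t1/2)/plasma concentration.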

[7] = Half life in CD-1 mouse at 2 mg/kg, iv administered as single bolus dose by LC-MS/MS analysis; format: ADME, organism-based; set-up: dose 2 mg/kg, route intravenous; settings: in vivo; outline: as §1
[8] = Ratio of drug level in blood to plasma in CD-1 mouse at 1 uM treated 20 mins after amide hydrolysis inhibitor DFP challenge measured after 1 hr by LC-MS/MS analysis; format: ADME; settings: whole blood
Outline: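 Fresh whole blood pre-incubated 20 min with 100 µM DFP, warmed to 37 °C, spiked to 1 µM, incubated 1 h, then plasma separated; reference plasma spiked at 1 µM. Extracted with 6 volumes acetonitrile/IS, LC-MS/MS; ratio = reference plasma peak area / treated plasma peak area.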

[9] = Drug metabolism in CD-1 mouse NADPH-fortified liver microsomes assessed as hydrolysis metabolite formation rate by LC-MS/MS analysis; format: ADME; settings: for Km: read-out: Km(app)
Outline: (§3)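 Mouse liver microsomes 0.25 mg/mL in 0.1 M phosphate pH 7.4, with or without 1 mM NADPH, substrate 0.0023–5 µM; sampling to 40 min into acetonitrile/IS, LC-MS/MS depletion. Hydrolysis Vmax/Km solved from no-NADPH incubations, then NADPH-dependent constants; metabolite formation rate simulated from fitted constants; duplicates.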

[10] = Fraction unbound in CD-1 mouse plasma after 7 hrs by equilibrium dialysis method; format: ADME, cell-free
Outline: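 Mouse plasma pre-treated 20 min with 100 µM DFP to block hydrolysis, spiked at 0.1, 0.5 or 2 µM, equilibrium dialysis against PBS for 7 h at 37 °C, 5% CO2, triplicate; matrix-matched samples extracted with acetonitrile/IS, LC-MS/MS; fu = buffer/plasma concentration.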

[11] = Drug metabolism in CD-1 mouse liver microsomes assessed as hydrolysis metabolite formation rate by LC-MS/MS analysis; format: ADME; settings: for Km: read-out: Km(app); outline: as §3
[12] = Plasma clearance in CD-1 mouse at 2 mg/kg, iv administered as single bolus dose by LC-MS/MS analysis; format: ADME, organism-based; set-up: dose 2 mg/kg, route intravenous; outline: as §1
[13] = system: Plasma; assay: Drug metabolism in CD-1 mouse plasma assessed as hydrolysis metabolite formation rate by LC-MS/MS analysis; format: ADME, cell-free; settings: for Km: read-out: Km(app); outline: as §2

## CC(C)NC(=O)[C@H]1CC[C@@H](n2/c(=N/C(=O)c3cccc(C(F)(F)F)c3)[nH]c3ccc(CN4CCC(C(C)(C)O)CC4)cc32)CC1
[1]
  AUC(0-inf): 1.2 µM·h
[2]
  fraction unbound at 7 h: 0.22
[3]
  MRT: 2.92 h
[4]
  Vd: 7.78 L/kg
[5]
  CL: 1.68 uL/min.ml
[6]
  half-life at 0.83 µM: 510 min
[7]
  half-life: 132 min
[8]
  blood plasma ratio at 1 h, 1 µM: 0.9
[9]
  Vmax(app): 194 pmol/min/mg
  Km: 1950 nM
[10]
  fraction unbound at 7 h: 0.012
[11]
  Vmax(app): 5.38 pmol/min/mg
  Km: 261 nM
[12]
  clearance: 44.3 mL/min/kg
[13]
  Vmax(app): 1.14 pmol/min/mL
  Km: 680 nM

## CC(C)NC(=O)[C@H]1CC[C@@H](n2/c(=N/C(=O)c3cc(F)cc(F)c3)[nH]c3ccc(CN4CCC(C(C)(C)O)CC4)cc32)CC1
[1]
  AUC(0-inf): 0.957 µM·h
[2]
  fraction unbound at 7 h: 0.53
[3]
  MRT: 1.28 h
[4]
  Vd: 4.49 L/kg
[5]
  CL: 10.7 uL/min.ml
[6]
  half-life at 0.83 µM: 174 min
[7]
  half-life: 60.6 min
[8]
  blood plasma ratio at 1 h, 1 µM: 0.9
[9]
  Vmax(app): 143 pmol/min/mg
  Km: 936 nM
[10]
  fraction unbound at 7 h: 0.046
[11]
  Vmax(app): 5.12 pmol/min/mg
  Km: 29.2 nM
[12]
  clearance: 58.5 mL/min/kg
[13]
  Vmax(app): 3.81 pmol/min/mL
  Km: 357 nM
